# Published values pooled from the literature.
# Lines come from different studies, so protocols differ.
# EGFR G719S: Epidermal growth factor receptor (EGFR, Homo sapiens, UniProt P00533, G719S)
# EGFR A750P/del747-749: Epidermal growth factor receptor (EGFR, Homo sapiens, UniProt P00533, A750P/del747-749)
# EGFR: Epidermal growth factor receptor (EGFR, Homo sapiens, UniProt P00533)
# EGFR T790M: Epidermal growth factor receptor (EGFR, Homo sapiens, UniProt P00533, T790M)
# EGFR del747-752/P753S: Epidermal growth factor receptor (EGFR, Homo sapiens, UniProt P00533, del747-752/P753S)
# EGFR del752-759: Epidermal growth factor receptor (EGFR, Homo sapiens, UniProt P00533, del752-759)
# EGFR G719C: Epidermal growth factor receptor (EGFR, Homo sapiens, UniProt P00533, G719C)
# EGFR L861Q: Epidermal growth factor receptor (EGFR, Homo sapiens, UniProt P00533, L861Q)
# EGFR del746-750: Epidermal growth factor receptor (EGFR, Homo sapiens, UniProt P00533, del746-750)
# EGFR L858R: Epidermal growth factor receptor (EGFR, Homo sapiens, UniProt P00533, L858R)
# EGFR L858R/T790M: Epidermal growth factor receptor (EGFR, Homo sapiens, UniProt P00533, L858R/T790M)
Structure (SMILES),target,read-out,method,concentration,remaining binding
CCN1CCN(Cc2ccc(C(=O)Nc3ccc(C)c(Oc4ccc5c(c4)CC(=O)N5)c3)cc2C(F)(F)F)CC1,EGFR G719S,binding,competition with immobilised ligand,1 µM,80%
Cc1cnc(Nc2ccc(C(=O)N3CCC(N4CCCC4)CC3)cc2)nc1-c1cc2ccccc2s1,EGFR A750P/del747-749,binding,competition with immobilised ligand,1 µM,72%
O=C(NCC1CCOCC1)c1n[nH]cc1NC(=O)c1c(F)cccc1F,EGFR G719S,binding,competition with immobilised ligand,1 µM,100%
C[C@H]1CCN(c2nccc(-c3cnn4ncccc34)n2)C1,EGFR,binding,,1 µM,100%
O=C(c1ccc(Nc2ncc(Cl)c(-c3cc4ccccc4s3)n2)cc1)N1CCC(N2CCCC2)CC1,EGFR G719S,binding,competition with immobilised ligand,1 µM,98%
CN(C)c1nccc(-c2cnn3ncccc23)n1,EGFR T790M,binding,,1 µM,100%
CNC(=O)[C@@H]1CC[C@@H](n2c(-c3ccc4cnccc4c3)nc3ccc(C(=O)NCc4cccc(C(N)=O)c4)cc32)C1,EGFR del747-752/P753S,binding,competition with immobilised ligand,1 µM,100%
O=C(c1ccc(Nc2ncc(Cl)c(-c3ccc(Cl)s3)n2)cc1)N1CCC(N2CCCC2)CC1,EGFR A750P/del747-749,binding,competition with immobilised ligand,1 µM,72%
CC1CCCN1c1nccc(-c2cnn3ncccc23)n1 (centres unmarked),EGFR del752-759,binding,,1 µM,100%
Cc1nc(N2CC[C@@H](O)C2)ncc1-c1cc(C(F)(F)F)cc2[nH]ncc12,EGFR G719C,cell-free assay,competition with immobilised ligand,1 µM,100%
O=C(c1ccc(Nc2nccc(-c3cc4ccccc4s3)n2)cc1)N1CCC(N2CCCC2)CC1,EGFR L861Q,binding,competition with immobilised ligand,1 µM,89%
F[C@@H]1CCN(c2nccc(-c3cnn4ncccc34)n2)C1,EGFR L861Q,binding,,1 µM,93%
O=C(NCCCN1CCOCC1)c1ccc(Nc2ncc(Cl)c(-c3ccc(Cl)s3)n2)cc1,EGFR G719C,binding,competition with immobilised ligand,1 µM,100%
c1cncc(-c2cccc(Nc3nccc(NC4CCCCC4)n3)c2)c1,EGFR del746-750,binding,competition with immobilised ligand,10 µM,38%
C[C@@H]1CN(c2cc(-c3n[nH]c4ccc(OC5(C)CC5)cc34)ncn2)C[C@H](C)O1,EGFR L858R,cell-free assay,competition with immobilised ligand,0.1 µM,82%
c1cnn2ncc(-c3ccnc(N4CCC45COC5)n3)c2c1,EGFR L861Q,binding,,1 µM,96%
CN1CCN(c2ccc(Nc3nccc(-c4cccc([N+](=O)[O-])c4)n3)cc2C(F)(F)F)CC1,EGFR L861Q,binding,,10 µM,96%
CC(C)(C)c1ccc(-c2nc(CBr)nn2-c2cccc(O)c2)cc1,EGFR L858R,cell-free assay,competition with immobilised ligand,10 µM,78%
CCN(CC)Cc1cc(Nc2ccnc3cc(Cl)ccc23)ccc1O,EGFR,cell-free assay,competition with immobilised ligand,0.1 µM,100%
CCC(=N\O)/C(C)=C/c1ccc(F)cc1,EGFR T790M,cell-free assay,competition with immobilised ligand,1 µM,100%
COc1ncc2cc3ccccc3nc2c1C#N,EGFR G719C,cell-free assay,competition with immobilised ligand,5 µM,2.1%
CNC(=O)c1ccc(Nc2ncc(C(F)(F)F)c(NCc3nccnc3N(C)S(C)(=O)=O)n2)cc1,EGFR L861Q,cell-free assay,competition with immobilised ligand,0.1 µM,100%
O=C(NCCCN1CCOCC1)c1ccc(Nc2nccc(-c3cc4ccccc4s3)n2)cc1,EGFR L858R,binding,competition with immobilised ligand,1 µM,88%
CN(CCCC(F)(F)F)c1nccc(-c2cnn3ncccc23)n1,EGFR del746-750,binding,,1 µM,80%
O=C(Nc1c[nH]nc1C(=O)NC1CCNCC1)c1cc(F)cc(F)c1,EGFR del746-750,binding,competition with immobilised ligand,1 µM,100%
CN1CCN(c2ccc(Nc3nccc(-c4ccccc4)n3)cc2C(F)(F)F)CC1,EGFR L858R/T790M,binding,,10 µM,93%
C[C@@H]1CN(c2ccc3ncc(-c4ccc5[nH]nc(C6CC6)c5c4)n3n2)C[C@H](C)O1,EGFR,binding,competition with immobilised ligand,0.5 µM,31%
Cc1nccc(COC(=O)N2C[C@@H]3[C@@H](CNC(=O)c4ccc5[nH]nnc5c4)[C@@H]3C2)n1,EGFR A750P/del747-749,cell-free assay,competition with immobilised ligand,1 µM,71%
Cc1cnn2ncc(-c3ccnc(N(C)C)n3)c2c1,EGFR G719C,binding,,1 µM,100%
Cn1cc(Cl)c2c(Oc3c(F)cc(Nc4cc(Cl)nc(N)n4)cc3F)ccnc21,EGFR T790M,cell-free assay,competition with immobilised ligand,0.1 µM,88%
COc1cnc(Nc2cccc(S(N)(=O)=O)c2)nc1N1CCN(c2ccccc2)C(=O)C1,EGFR del747-752/P753S,binding,competition with immobilised ligand,1 µM,75%
Cc1noc([C@H]2C[C@@H](c3ccc(C(F)(F)F)cc3)CN(C(=O)N3CCS(=O)(=O)C3)C2)n1,EGFR L858R/T790M,cell-free assay,competition with immobilised ligand,1 µM,96%
COc1cnc(Nc2cccc(S(N)(=O)=O)c2)nc1N1CCN(c2ccccc2)CC1,EGFR del752-759,binding,competition with immobilised ligand,1 µM,94%
COc1cccc(CNC(=O)c2nc3scc(COCc4ccc(C(=O)O)cc4)c3c(=O)[nH]2)c1,EGFR L858R,cell-free assay,competition with immobilised ligand,1 µM,88.3%
Nc1ncc2c(n1)-c1c([nH]c3ccc(C#CC4CC4)cc13)CCCC2,EGFR G719S,binding,competition with immobilised ligand,1 µM,98%
